As usually defined, the IC50 is the concentration that inhibits the measured activity by half. Low readings indicate inhibition by little substance, high ones a need for much substance.

One assay has as its target Collagenase 3 (Homo sapiens, UniProt P45452). Kind of assay: Inhibitory activity against human matrix metalloprotease-13 in quenched fluorescence assay at pH 7.4.
In assay [1] the target is 72 kDa type IV collagenase (Homo sapiens, UniProt P08253). Description: Inhibitory activity against matrix metalloprotease-2 (MMP-2) in quenched fluorescence assay at […]. In outline: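 Full-length human recombinant proMMP-2 from CHO cells was activated with 1 mM APMA for 45 min and used at 1 nM final. Cleavage of 4 μM Mca-Pro-Leu-Gly-Leu-Dpa-Ala-Arg-NH₂ was followed at 25 °C in Tris pH 7.5/NaCl/CaCl₂/Brij-35 buffer, with fluorescence read kinetically for 30 min. IC50 came from 8 inhibitor concentrations.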

A further assay deals with T1, Interstitial collagenase (Homo sapiens, UniProt P03956).
T1 sequence (P03956 whole entry): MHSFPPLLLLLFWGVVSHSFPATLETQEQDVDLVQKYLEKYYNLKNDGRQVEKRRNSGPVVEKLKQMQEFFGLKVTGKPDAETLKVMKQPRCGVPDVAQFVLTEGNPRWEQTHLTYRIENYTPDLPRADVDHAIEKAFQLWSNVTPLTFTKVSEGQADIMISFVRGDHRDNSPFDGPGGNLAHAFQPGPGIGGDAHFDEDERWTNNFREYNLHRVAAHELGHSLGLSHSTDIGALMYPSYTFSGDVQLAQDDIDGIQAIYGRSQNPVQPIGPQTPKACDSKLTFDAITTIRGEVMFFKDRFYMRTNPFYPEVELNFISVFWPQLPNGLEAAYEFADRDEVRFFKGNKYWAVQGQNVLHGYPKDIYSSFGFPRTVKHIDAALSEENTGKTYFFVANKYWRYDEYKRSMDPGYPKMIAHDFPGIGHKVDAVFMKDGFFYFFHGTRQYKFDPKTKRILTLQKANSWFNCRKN
Description: Inhibitory activity against human matrix metalloprotease-1 in quenched fluorescence assay at […]. Summed up: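 Quenched fluorescence assay using truncated human recombinant enzymes expressed in E. coli, at final concentrations of 8 nM for MMP-1 and 16 nM for MMP-3. Substrate was Mca-Pro-Leu-Gly-Leu-Dpa-Ala-Arg-NH₂ at 4 μM, at 25 °C, in 50 mM Tris pH 7.5, 0.2 M NaCl, 5 mM CaCl₂, 0.02% Brij-35. Fluorescence (ex 328/em 393 nm) was read kinetically for 30 min. Eight inhibitor concentrations were tested and IC50 was fitted from Vi/V0.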

For the next assay, the target named is Stromelysin-1 (Homo sapiens, UniProt P08254). Kind of assay: Inhibitory activity against human matrix metalloprotease-3 (MMP-3) ([…]).
Chain of Stromelysin-1 (P08254 whole entry): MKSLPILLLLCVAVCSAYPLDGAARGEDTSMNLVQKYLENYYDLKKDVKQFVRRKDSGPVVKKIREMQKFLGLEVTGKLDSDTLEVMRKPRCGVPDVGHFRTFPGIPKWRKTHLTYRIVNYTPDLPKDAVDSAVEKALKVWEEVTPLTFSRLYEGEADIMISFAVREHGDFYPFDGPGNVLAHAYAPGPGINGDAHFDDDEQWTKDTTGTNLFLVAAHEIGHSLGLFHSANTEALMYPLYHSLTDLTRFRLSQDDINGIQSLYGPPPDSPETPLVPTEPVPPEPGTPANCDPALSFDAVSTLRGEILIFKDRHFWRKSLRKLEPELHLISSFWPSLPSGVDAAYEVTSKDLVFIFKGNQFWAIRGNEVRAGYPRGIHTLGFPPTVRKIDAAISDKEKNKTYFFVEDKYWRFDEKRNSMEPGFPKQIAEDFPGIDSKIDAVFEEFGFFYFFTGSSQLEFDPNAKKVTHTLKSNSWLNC

Chain of 72 kDa type IV collagenase (P08253 whole entry): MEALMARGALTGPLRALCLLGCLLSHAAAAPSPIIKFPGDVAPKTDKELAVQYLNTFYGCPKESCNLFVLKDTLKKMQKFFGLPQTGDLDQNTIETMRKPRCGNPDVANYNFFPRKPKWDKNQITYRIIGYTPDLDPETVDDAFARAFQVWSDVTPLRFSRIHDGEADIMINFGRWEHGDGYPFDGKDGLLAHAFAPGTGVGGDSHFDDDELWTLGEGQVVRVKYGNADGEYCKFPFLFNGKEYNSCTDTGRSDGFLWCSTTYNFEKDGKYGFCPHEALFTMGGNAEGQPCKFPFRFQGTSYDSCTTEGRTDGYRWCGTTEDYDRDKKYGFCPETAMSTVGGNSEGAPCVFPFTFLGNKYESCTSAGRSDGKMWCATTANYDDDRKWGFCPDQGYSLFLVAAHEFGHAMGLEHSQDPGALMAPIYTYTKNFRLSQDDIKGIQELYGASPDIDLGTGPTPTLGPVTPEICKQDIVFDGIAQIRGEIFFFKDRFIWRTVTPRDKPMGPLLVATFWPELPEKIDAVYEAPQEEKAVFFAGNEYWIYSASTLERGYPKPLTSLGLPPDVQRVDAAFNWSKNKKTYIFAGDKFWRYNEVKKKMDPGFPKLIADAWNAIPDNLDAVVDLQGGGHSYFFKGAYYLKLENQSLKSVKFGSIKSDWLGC

On to `Cc1ccc(C#Cc2ccc(S(=O)(=O)NC(CC#Cc3ccccc3)C(=O)O)cc2)cc1` (stereo not drawn), for which the IC50 against Collagenase 3 was 0.089 µM; in assay [1], 0.019 µM; at Interstitial collagenase, above 10 µM; on Stromelysin-1, 22.1 µM.

As to `CSc1ccc(-c2ccc(S(=O)(=O)NC(CC#CCN3CCOCC3)C(=O)O)cc2)cc1` (stereo not drawn), the IC50 is 0.024 µM in assay [1], 11.5 µM against Interstitial collagenase and 5.06 µM at Stromelysin-1.

On to `O=C(O)C(CC#Cc1ccccc1)NS(=O)(=O)c1ccc(-c2ccc(F)cc2)cc1` (stereo not drawn), for which the IC50 against Collagenase 3 stood at 0.231 µM; in assay [1] it was 0.175 µM; against Interstitial collagenase, 5.6 µM; on Stromelysin-1 it was 8.9 µM.

With `COc1ccc(-c2ccc(S(=O)(=O)NC(CC#CCN3CCN(C(=O)OC(C)(C)C)CC3)C(=O)O)cc2)cc1` (stereo not drawn), the IC50 in assay [1] was 0.661 µM; at Interstitial collagenase, above 10 µM; on Stromelysin-1, above 10 µM.

In the case of `COc1ccc(-c2ccc(S(=O)(=O)NC(CC#CCN3CCCC3)C(=O)O)cc2)cc1` (stereo not drawn), the IC50 in assay [1] is 0.1 µM; on Interstitial collagenase, above 10 µM; at Stromelysin-1, above 10 µM.

Regarding `COc1ccc(-c2ccc(S(=O)(=O)NC(CC#Cc3ccc(N4CCOCC4)cc3)C(=O)O)cc2)cc1` (stereo not drawn), the IC50 in assay [1] was 0.158 µM; against Interstitial collagenase, above 10 µM; against Stromelysin-1 it was 14.6 µM.

For the compound `COc1ccc(-c2ccc(S(=O)(=O)NC(CC#CCN3CCOCC3)C(=O)O)cc2)cc1` (stereo not drawn), the IC50 in assay [1] was determined as 0.104 µM; against Interstitial collagenase, 13.7 µM; at Stromelysin-1 it was 10.7 µM.

Consider `O=C(O)C(CC#Cc1ccccc1)NS(=O)(=O)c1ccc(Oc2ccccc2)cc1` (stereo not drawn), for which the IC50 against Collagenase 3 was 2.15 µM; in assay [1], 1.48 µM; on Interstitial collagenase, above 10 µM; against Stromelysin-1 it was 4.56 µM.

Regarding `COc1ccc(-c2ccc(S(=O)(=O)NC(CC#CCN3CCN(c4ccccc4)CC3)C(=O)O)cc2)cc1` (stereo not drawn), the IC50 in assay [1] was 0.547 µM; on Interstitial collagenase, above 10 µM; on Stromelysin-1, above 10 µM.

Turning to `COc1ccc(S(=O)(=O)c2csc(S(=O)(=O)NC(CC#Cc3ccccc3)C(=O)O)c2)cc1` (stereo not drawn), the IC50 (against Collagenase 3; in assay [1]; at Interstitial collagenase; on Stromelysin-1) was above 10 µM in each case.

`O=C(O)C(CC#CCOc1ccccc1)NS(=O)(=O)c1ccc(-c2ccc(Br)cc2)cc1` (stereo not drawn): the IC50 was 0.254 µM against Collagenase 3, 0.023 µM in assay [1], above 10 µM against Interstitial collagenase and 1.81 µM on Stromelysin-1.

As to `COc1ccc(-c2ccc(S(=O)(=O)NC(CC#CCc3ccccc3)C(=O)O)cc2)cc1` (stereo not drawn), the IC50 at Collagenase 3 turned out to be 0.022 µM; in assay [1], 0.033 µM; at Interstitial collagenase, 3.34 µM; against Stromelysin-1 it was 0.777 µM.

On to `O=C(O)C(CC#CCN1CCOCC1)NS(=O)(=O)c1ccc(-c2ccccc2)cc1` (stereo not drawn), for which the IC50 is 0.297 µM in assay [1], above 10 µM on Interstitial collagenase and above 10 µM against Stromelysin-1.

In the case of `O=C(O)C(CC#Cc1ccccc1)NS(=O)(=O)c1ccc(-c2ccc(-c3ccccc3)cc2)cc1` (stereo not drawn), the IC50 is 0.059 µM against Collagenase 3, 0.029 µM in assay [1], above 10 µM against Interstitial collagenase and above 10 µM at Stromelysin-1.

As to `COCC#CCC(NS(=O)(=O)c1ccc(NC(=O)N2CCCC2)cc1)C(=O)O` (stereo not drawn), the IC50 at Collagenase 3 is 16.9 µM; in assay [1] it was 0.567 µM; at Interstitial collagenase, above 10 µM; against Stromelysin-1 it was above 10 µM.

On to `O=C(O)C(CC#Cc1ccccc1)NS(=O)(=O)c1ccc(/N=N/c2ccccc2)cc1` (stereo not drawn), for which the figures for the IC50 (in assay [1]; against Stromelysin-1) were 0.087 µM and 16.3 µM, respectively.

Take `COc1ccc(-c2ccc(S(=O)(=O)NC(CC#CCN3CCN(S(C)(=O)=O)CC3)C(=O)O)cc2)cc1` (stereo not drawn): the figures for the IC50 (in assay [1]; against Interstitial collagenase; on Stromelysin-1) were 1.16 µM, above 10 µM and above 10 µM, respectively.

With `CCCCOc1ccc(S(=O)(=O)NC(CC#Cc2ccccc2)C(=O)O)cc1` (stereo not drawn), the IC50 against Collagenase 3 is 2.04 µM; at Stromelysin-1, 15.4 µM.

On to `CCOc1cccc(-c2ccc(S(=O)(=O)NC(CC#Cc3ccccc3)C(=O)O)cc2)c1` (stereo not drawn), for which the IC50 is above 1.6 µM at Collagenase 3, 2.39 µM in assay [1] and above 10 µM against Interstitial collagenase.

(Values after ChEMBL document CHEMBL1134384, “Development of new carboxylic acid-based MMP inhibitors derived from functionalized propargylglycines” (J Med Chem, 2001).)
